Data from article PMC6044994 (ACS Omega, 2018).
Converted amounts (≈) assume the structure as drawn. Like-named read-outs stand apart in the source and are kept apart here.

How the values were obtained:
[1] = tested on: multidrug-resistant E. coli strains; assay type: cell-based, Escherichia coli; conditions: for inhibition at 1024 µg/mL: Escherichia coli
[2] = tested on: multidrug-resistant E. coli strains MRA11, MRC17, MRAE33; assay: Synergistic study with CIP, checkerboard method; assay type: cell-based, Escherichia coli; conditions: for MIC: Escherichia coli
[3] = tested on: E. coli; assay: CFU count of bacterial cells post treatment; assay type: cell-based, Escherichia coli; conditions: treated bacterial cells
[4] = tested on: S. pneumoniae; assay: CFU count of bacterial cells post treatment; assay type: cell-based, Streptococcus pneumoniae; conditions: treated bacterial cells
[5] = tested on: human red blood cells (hRBCs); assay: Hemolytic assay; assay type: cell-based
Outline: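 Erythrocytes from healthy donors (EDTA) pelleted at 2000 rpm for 10 min at 20 °C and washed three times in PBS. Made to a 10% suspension, diluted 1:10, then mixed 1:1 with test compound in PBS (gradient 1000–7.8 μg/mL). Incubated 1 h at 37 °C and centrifuged; supernatant A450 used to calculate % hemolysis.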

[6] = tested on: S. pneumoniae (MTCC 655); assay: In vitro antibacterial activity, broth dilution; assay type: cell-based; conditions: Streptococcus pneumoniae, MTCC655
[7] = tested on: E. coli (ATCC 25922); assay: In vitro antibacterial activity, broth dilution; assay type: cell-based; conditions: Escherichia coli, ATCC25922
[8] = tested on: S. pneumoniae; assay: Growth kinetic studies; assay type: cell-based, Streptococcus pneumoniae; conditions: for time at which growth was observed: S. pneumoniae
Outline: (§1)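 Fresh cultures grown 12 h at 37 °C, then about 2 × 10^6 cells/mL inoculated into 50 mL nutrient broth. […] Shaken at 37 °C, 160 rpm. Samples taken every 2 h from 0 to 22 h, with OD600 plotted against time.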

[9] = tested on: E. coli; assay: Growth kinetic studies; assay type: cell-based, Escherichia coli; conditions: for time at which growth was observed (lag phase): sub-MIC concentration
Outline: as §1

[10] = tested on: E. coli cells; assay: TEM analysis of cell morphology; assay type: cell-based, Escherichia coli; conditions: MIC concn, 1 h
Outline: (§2)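 Cells standardized to A600 ≈ 0.1 and exposed 1 h to test compound: E. coli at 62.5 or 125 μg/mL, S. pneumoniae at 125 μg/mL. Washed in PBS, fixed overnight in 2.5% glutaraldehyde (phosphate/MgCl2 buffer, pH 6.5). Postfixed 2 h in 2% OsO4, stained en bloc with 1% uranyl acetate, ethanol-dehydrated, Epon-embedded (60 °C, 48 h). Ultrathin sections imaged by TEM.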

[11] = tested on: S. pneumoniae cells; assay: TEM analysis of cell morphology; assay type: cell-based, Streptococcus pneumoniae; conditions: MIC concn, 1 h
Outline: as §2

[12] = tested on: E. coli biofilm; assay: Anti-biofilm activity by XTT reduction assay; assay type: cell-based; conditions: Escherichia coli, read-out: inhibition of biofilm formation (XTT)
Outline: (§3)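 Biofilm grown in tryptic soy broth from 5 × 10^5 CFU/mL inocula with 2-fold serial dilutions of test compound (7.812–1000 μg/mL), 37 °C for 24 h, static. Nonadherent cells removed by PBS wash.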

[13] = tested on: S. pneumoniae biofilm; assay: Anti-biofilm activity by XTT reduction assay; assay type: cell-based; conditions: Streptococcus pneumoniae, read-out: inhibition of biofilm formation (XTT)
Outline: as §3

[14] = tested on: E. coli biofilm; assay: Anti-biofilm activity by crystal violet assay; assay type: cell-based; conditions: Escherichia coli, read-out: inhibition of biofilm formation (crystal violet)
[15] = tested on: S. pneumoniae biofilm; assay: Anti-biofilm activity by crystal violet assay; assay type: cell-based; conditions: Streptococcus pneumoniae, read-out: inhibition of biofilm formation (crystal violet)
[16] = Cytotoxicity by MTT assay; assay type: cell-based, human; conditions: human, HEK293 cells
[17] = tested on: HEK293 cells; assay: Cytotoxicity by MTT assay; assay type: cell-based, human; conditions: HEK293, up to 100 μg/mL concentration
[18] = tested on: G. mellonella larvae; assay: In vivo toxicity, larval viability; design: species or system Galleria mellonella; conditions: up to 2.5 mg/mL
[19] = tested on: G. mellonella larvae; assay: In vivo toxicity, hemocyte density of larvae; design: species or system Galleria mellonella; conditions: 2.5 mg/mL, 24 h
Outline: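 Three larvae injected with 20 μL of test compound at 1.25 or 2.5 mg/mL and kept 24 h at 30 °C in the dark. Hemolymph collected from the anterior end and diluted 1 in 10 in cold PBS with 0.37% 2-mercaptoethanol. Hemocytes counted on a hemocytometer and density back-calculated.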

[20] = read-out: MIC alone, E. coli MRA11
[21] = read-out: MIC alone, E. coli MRAE33
[22] = read-out: MIC alone, E. coli MRC17
[23] = read-out: % inhibition of growth, E. coli MRA11, at 1024 μg/mL (MIC)
[24] = read-out: % inhibition of growth, E. coli MRAE33, at 1024 μg/mL (MIC)
[25] = read-out: % inhibition of growth, E. coli MRC17, at 1024 μg/mL (MIC)
[26] = E. coli MRA11, in combination with CIP
[27] = E. coli MRA11, test compound in combination with CIP
[28] = E. coli MRAE33, in combination with CIP
[29] = E. coli MRAE33, test compound in combination with CIP
[30] = E. coli MRC17, in combination with CIP
[31] = E. coli MRC17, test compound in combination with CIP

Structure (SMILES)	MIC [2, 20] [µg/mL]	MIC [2, 21] [µg/mL]	MIC [2, 22] [µg/mL]	CFUs E. coli [3]	CFUs S. pneumoniae [4]	cell lysis ([5]; 200 μg/mL) [%]	MIC [6] [µg/mL]	MIC [7] [µg/mL]	inhibition at 1024 µg/mL [1, 23] [%]	inhibition at 1024 µg/mL [1, 24] [%]	inhibition at 1024 µg/mL [1, 25] [%]	FICI [2, 26]	mode of interaction [2, 26]	MIC in combination [2, 27] [µg/mL]	FICI [2, 28]	mode of interaction [2, 28]	MIC in combination [2, 29] [µg/mL]	FICI [2, 30]	mode of interaction [2, 30]	MIC in combination [2, 31] [µg/mL]	also measured
O=C(O)c1cn(C2CC2)c2cc(N3CCNCC3)c(F)cc2c1=O [CIP, Ciprofloxacin, reference compound]	128	2	128	2.0 × 10^4	5.0 × 10^3	0.8															% inhibition of growth ([1]; multidrug-resistant E. coli strains, at a concentration lower than those of the compounds): ~100%; MIC in combination ([2]; E. coli MRA11, CIP in combination with 5e): 2 µg/mL; MIC in combination ([2]; E. coli MRA11, CIP in combination with 5u): 16 µg/mL; MIC in combination ([2]; E. coli MRAE33, CIP in combination with 5e): 2 µg/mL; MIC in combination ([2]; E. coli MRAE33, CIP in combination with 5u): 2 µg/mL; MIC in combination ([2]; E. coli MRC17, CIP in combination with 5e): 2 µg/mL; MIC in combination ([2]; E. coli MRC17, CIP in combination with 5u): 64 µg/mL
Cc1ccc(C(C)C)cc1OCc1cn(-c2ccc(C(=O)O)cc2)nn1 [Compound 5e, 4-(4-((5-Isopropyl-2-methylphenoxy)methyl)-1H-1,2,3-triazol-1-yl)benzoic Acid]	1020	1020	1020	2.5 × 10^4	7.8 × 10^3	9	125 (≈ 356 µM)	62.5 (≈ 178 µM)	> 95	86	79	0.03	synergistic (Synergy and antagonism were defined by FICI ≤ 0.5 and >4, respectively)	16	1.02	indifferent (indifferent was defined by 1 < FICI ≤ 4)	16	0.03	synergistic (Synergy and antagonism were defined by FICI ≤ 0.5 and >4, respectively)	16	growth of S. pneumoniae ([8]; sub-MIC concentration (62.5 μg/mL)): effectively inhibited the growth; time at which growth was observed (lag phase) ([9]; E. coli): approximately 6 h; growth of E. coli ([9]; MIC and 2MIC concentrations, up to 22 h of incubation): no significant growth; effect on cell morphology (TEM) [10]: significantly damaged the cell wall; effect on cell morphology (TEM) [11]: significantly damaged the cell wall; inhibition at 125 µg/mL [12]: 95.2%; inhibition at 250 µg/mL [13]: 92.3%; inhibition at 125 µg/mL [14]: 94.3%; inhibition at 250 µg/mL [15]: 93.4%; viability at 48 h, 50 μg/mL [16]: > 75%; viability at 48 h, 200 μg/mL [16]: > 50%; cytotoxicity [17]: did not show significant cytotoxicity; cell lysis ([5]; 600 μg/mL): 22%; viability of the larvae [18]: not affected; hemocyte density of the larvae [19]: not significantly affected
O=C(O)c1ccc(-n2cc(COC3=CC(=O)c4ccccc4C3=O)nn2)cc1 [Compound 5u, 4-(4-((1,4-Dioxo-1,4-dihydronaphthalen-2-yloxy)methyl)-1H-1,2,3-triazol-1-yl)benzoic Acid]	1020	1020	1020	2.7 × 10^4	6.0 × 10^3	9	125 (≈ 333 µM)	125 (≈ 333 µM)	> 90	~100	~100	0.62	partially synergistic (Partially synergistic was denoted by 0.5 > FICI < 1)	512	1.02	indifferent (indifferent was defined by 1 < FICI ≤ 4)	16	1.50	indifferent (indifferent was defined by 1 < FICI ≤ 4)	1024	time at which growth was observed ([8]; MIC concentration): 9 h; time at which growth was observed ([8]; sub-MIC concentration): 8 h; time at which growth was observed ([9]; E. coli, MIC concentration): 9 h; time at which growth was observed (lag phase) ([9]; E. coli): 6 h; effect on cell morphology (TEM) [10]: significantly damaged the cell wall; effect on cell morphology (TEM) [11]: significantly damaged the cell wall; inhibition at 250 µg/mL [12]: 92.3%; inhibition at 250 µg/mL [13]: 100%; inhibition at 250 µg/mL [14]: 77.3%; inhibition at 250 µg/mL [15]: 98.3%; viability at 48 h, 50 μg/mL [16]: > 75%; viability at 48 h, 200 μg/mL [16]: > 50%; cytotoxicity [17]: did not show significant cytotoxicity; cell lysis ([5]; 600 μg/mL): 12%; viability of the larvae [18]: not affected; hemocyte density of the larvae [19]: not significantly affected
